# CXCR6 block: blocks human CXCR6 beta-arrestin recruitment; CHO-K1 PathHunter CXCR6 beta-arrestin, luminescence; inhibition, % at 20 µM; hit rate 0.36% among 360,000; AID 602244; in the data active means inhibition above about 34%, passing the limit was not always enough;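 further: antagonist mode with CXCL16 agonist at 10 nM final; 0% = 10 nM CXCL16 with DMSO and 100% = unstimulated wells without agonist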
# Target sequence (O00574 whole entry, looked up): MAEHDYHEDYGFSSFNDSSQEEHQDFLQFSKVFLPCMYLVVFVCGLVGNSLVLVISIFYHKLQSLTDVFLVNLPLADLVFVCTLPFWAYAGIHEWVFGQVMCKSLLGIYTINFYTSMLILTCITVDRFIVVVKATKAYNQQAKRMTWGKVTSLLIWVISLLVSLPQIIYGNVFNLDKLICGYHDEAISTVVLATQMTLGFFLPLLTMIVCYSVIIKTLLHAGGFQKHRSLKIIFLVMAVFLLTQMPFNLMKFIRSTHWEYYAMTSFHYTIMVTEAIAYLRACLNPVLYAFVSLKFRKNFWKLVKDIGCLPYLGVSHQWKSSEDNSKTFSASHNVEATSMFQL
# APJ antagonist: APJ receptor antagonism. P35414. inhibition, % at 20 µM. CHO-K1 APJ beta-arrestin complementation, luminescence. hit rate 0.32% among 330,000;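 active means inhibition above about 40% at 20 µM, limit read from the data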;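 further: cells challenged with 10 nM apelin-13 agonist together with compound; plate controls were apelin-13 plus DMSO wells for no effect and DMSO wells lacking apelin-13 for full effect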
# APJ ag: APJ receptor agonism. CHO-K1 APJ PathHunter beta-arrestin, luminescence; 0% DMSO wells, 100% apelin. activation, % at 20 µM. hit rate 0.11% among 330,000;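 active means activation more than six SD over the plate average, tested at 20 µM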;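 further: 0% = DMSO alone and 100% = apelin-13 at 10 nM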
#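 Assay system: engineered CHO-K1 APJ arrestin reporter cells; Amount: 1000 CHO-K1 reporter cells seeded per well; Dosing: one dose, 20 µM compound, 1% DMSO; Times: compound stimulation 90 min at 25 °C, detection 60 min; Measured by: luminescent beta-gal fragment complementation, chemiluminescent substrate; Read-out: APJ–arrestin association signal; Controls: DMSO vs Apelin-13 10 nM.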
# CCR6 antag: antagonists of human CCR6 receptor; CHO-K1 CCR6 PathHunter beta-arrestin, luminescence, CCL20-stimulated; inhibition, % at 20 µM; hit rate 0.49% among 340,000;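 active means compounds whose inhibition of the agonist-driven luminescence signal at 20 µM reaches about 50%, limit read from the data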;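 further: cells stimulated with CCL20 at 14 nM final; plate controls were DMSO with CCL20 for no effect and DMSO without agonist for full effect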
# EBI2 block: blocks human EBI2 receptor beta-arrestin signaling; AID 651636; P32249; inhibition, % at 5 µM; EBI2 beta-arrestin recruitment, luminescence, 7a,25-OHC stimulated; hit rate 0.81% among 360,000; in the data active means inhibition above about 38%;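 further: enzyme fragment complementation signal reports receptor beta-arrestin coupling in cells; 0% = agonist plus DMSO wells and 100% = wells without agonist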
# EBI2 antag conf: confirmation of human EBI2 receptor antagonists | shares compounds with EBI2 block | EBI2 beta-arrestin luminescence, 7a,25-OHC antagonism | inhibition, % at 5 µM | hit rate 29% among 2,400;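 active means inhibition of at least 50%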
# EBI2 agonist: activates EBI2, counter-screen for EBI2 antagonists. shares compounds with EBI2 block. EBI2-expressing cells, agonist mode, luminescence, 60 min; 0% vehicle, 100% 7α,25-dihydroxycholesterol control. activation, % at 5 µM. 2,400 tested, under 10 active. AID 652000;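 active means activation of at least 50%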
# bGal cs: counter-screen for EBI2 antagonists: E. coli beta-galactosidase inhibition | hit rate 1% among 2,400 | shares compounds with EBI2 block | purified beta-galactosidase, luminescent Galacton Star, 15 min | inhibition, % at 5 µM;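 active means replicate-average signal at least 3 plate SD below neutral wells, shown as high inhibition, flagging enzyme-inhibiting false positives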;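 further: 0% = DMSO wells with enzyme and 100% = wells lacking enzyme; higher means stronger loss of beta-gal luminescence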
# * marks the source's active call; other numbers are inactive results; . = not tested or not shown. This is a sample that favours compounds with a hit; in the whole collection about 1.5% have one here.
SMILES,CXCR6 block,APJ antagonist,APJ ag,CCR6 antag,EBI2 block,EBI2 antag conf,EBI2 agonist,bGal cs
COc1ccc(C(=O)C2CCN(C(=O)Nc3ccc(C)cc3)CC2)cc1,-8,5,-3,-5,49*,15,1,3
CC(=O)Nc1cccc(OCC(O)Cn2cnc3ccccc32)c1 (centres undefined),2,-7,-2,-12,-8,.,.,.
Cc1c(Cl)cc(-n2cnnn2)cc1[N+](=O)[O-],-27,-28,2,-15,-21,.,.,.
O=C(NCCc1c[nH]c2ccccc12)C(=O)NCC(c1ccco1)N1CCN(c2ccc(F)cc2)CC1 (centres undefined),5,-17,-3,20,41*,25,0,-6
CCOC(=O)C1CCN(C(=O)COc2ccc(Br)cc2C)CC1,2,-2,-1,0,32,.,.,.
COc1ccc(C(=O)NCC(=O)N2CCN(C(=O)c3ccco3)CC2)cc1,4,11,7,3,-9,.,.,.
Cn1cccc1CC(=O)N/N=C\c1ccccc1,-9,8,-4,5,44*,11,-1,-6
COc1ccc(Nc2ccc(Nc3ccc(OC)cc3)nn2)cc1,-6,6,5,13,69*,31,1,-10
O=C(OCc1nnc(-c2ccc([N+](=O)[O-])cc2)o1)C1CCN(C(=O)c2ccc(Cl)cc2)CC1,-18,-27,4,4,50*,15,4,4
COc1ccc(-n2cc(-c3ccc(Br)cc3)[nH]c2=S)cc1,1,-6,-1,-7,79*,52*,-2,-8
CCc1ccc(C(=O)NC(=S)NCc2cccnc2)cc1,-4,-8,5,9,3,.,.,.
CC(=O)c1ccc(Nc2ccc(-c3ccccc3F)nn2)cc1,-7,-10,-2,5,42*,26,-2,-5
COc1ccc([C@H]2CC(=O)C=C(c3cccc(OC(F)(F)F)c3)C2)cc1,7,-6,-1,11,7,.,.,.
C=CCN1CCN(C(=O)c2ccc(-c3ccccc3)cc2)CC1,-5,-11,-2,5,77*,45,0,3
CCN(CC)C1=C(Cl)C(=O)C(Cl)C12OCCO2 (centres undefined),4,7,-5,-7,-7,.,.,.
CC(=O)Nc1ccc(S(=O)(=O)Oc2cccc(/C=N/N=C3/NC(=O)C(CC(=O)O)S3)c2)cc1 (centres undefined),-5,4,-1,13,4,.,.,.
NC(=O)c1ccsc1NC(=O)COC(=O)/C=C/c1ccc([N+](=O)[O-])cc1,-22,-40,-5,-2,4,.,.,.
COC(=O)C(C#N)c1nc2ccccc2nc1N1CCN(Cc2ccc3c(c2)OCO3)CC1 (centres undefined),.,-5,-1,.,.,.,.,.
CC(NC(=O)COC(=O)/C=C/c1ccc(Cl)cc1)c1ccccc1 (centres undefined),3,-16,0,15,48*,15,-1,-11
Cc1c(C(=O)N2CCN(c3ccccn3)CC2)oc2ccccc12,11,-7,-1,4,36*,3,-2,-12
O=C(CSc1nnc(-c2ccccc2)c(-c2ccccc2)n1)Nc1ncc(Cl)cc1Cl,-2,11,2,8,7,.,.,.
O=C(CCNC(=O)c1ccc(Cl)cc1)Nc1ccncc1,-10,-53,5,-3,-7,.,.,.
S=C(Nc1ccccc1)Nc1ccc2cn[nH]c2c1,-8,-2,2,-8,3,.,.,.
COc1ccc(S(=O)(=O)Oc2ccc3ccccc3c2)cc1,6,-8,-2,5,-5,.,.,.
O=C(O)CCN1C(=O)/C(=C/c2ccc(-c3nc4ccccc4s3)o2)SC1=S,32,-6,-5,22,-1,.,.,.
SMILES,CXCR6 block,APJ antagonist,APJ ag,CCR6 antag,EBI2 block,EBI2 antag conf,EBI2 agonist,bGal cs
O=C1COc2ccc(-c3csc(=Nc4ccc(OC(F)F)cc4)n3CC3CCCO3)cc2N1 (centres undefined),38,26,-4,72*,70*,55*,-2,-15
Cc1cccc(NC(NC(=O)Cc2ccccc2)C(Cl)(Cl)Cl)c1 (centres undefined),-2,3,2,15,17,.,.,.
Cc1ccc(Oc2nc3ccccn3c(=O)c2/C=C(\C#N)C(=O)Nc2c(C)n(C)n(-c3ccccc3)c2=O)cc1,1,-4,2,-9,57*,62*,0,8
COCCNc1nc(NCC2CCCCC2)c2sc(-c3ccccc3)cc2n1,-3,.,.,.,29,.,.,.
Cc1nn(-c2ccccc2)c(N)c1-c1ccccc1,-1,8,-1,5,-1,.,.,.
COc1ccc(OC)c(C2=Nn3c(nnc3-c3cccc(OC(C)C)c3)SC2)c1,18,-8,-6,20,46*,35,1,-2
COc1ccc(N2CCN(C(=O)c3cc(=O)c4cc(C)ccc4o3)CC2)cc1,3,14,-5,10,92*,82*,1,-1
O=C(/C=C/c1ccccc1)N1CCN(Cc2nc3ccccc3c(=O)[nH]2)CC1,-1,-19,-3,-1,72*,75*,0,5
O=C(NNC(=O)c1cccc(Br)c1)Nc1ccc(Cl)cc1,1,-2,-3,6,-19,.,.,.
CNc1ccc(Oc2nc([N+](=O)[O-])nn2C)cc1,-11,-40,3,-8,-14,.,.,.
CCOc1ncccc1C(=O)OCC(=O)Nc1ccc2c(c1)OCO2,1,-6,1,19,-6,.,.,.
CN(C)S(=O)(=O)c1ccc(Cl)c(NC(=O)c2ccncc2)c1,-12,-16,-2,3,-4,.,.,.
O=C(Nc1cccc(Cl)c1)N1CCN(C/C=C/c2ccccc2)CC1,-8,-7,0,12,55*,41,0,-6
Cc1cccc2nc(-c3ccco3)c(Nc3ccccc3)n12,4,16,-4,18,0,.,.,.
COc1cccc(NC(=O)Cn2c3ccc(OC)cc3c3nc4n(c(=O)c32)CCS4)c1,9,-9,3,6,57*,20,-1,-7
CCCCC(=NCCc1c(C)[nH]c2ccc(OC)cc12)C1=C(O)CC(c2ccccc2)CC1=O (centres undefined),14,-19,-4,19,51*,2,15,-12
CCOc1ccccc1N1CCN(C(=O)c2cc3ccccc3cc2OC)CC1,6,18,-5,2,57*,31,1,9
COC(=O)C1CN(C(=O)C(C)Oc2ccc(F)cc2)c2ccccc2O1 (centres undefined),12,-1,-2,9,4,.,.,.
COc1ccc(C2=CC(=O)CC(c3ccc(OC)cc3)C2)cc1 (centres undefined),-1,11,-4,24,51*,29,-2,-13
